Measurements as given in PubChem BioAssay.
Calls of active or inactive are those of the source. Cut-off read from the data, not from the text of the source, unless noted: active = inhibition above about 30%; inactive = the rest.

What was measured:
[1] = SK-BR-3 cell growth inhibitors, pilot screen, 24 h, human (AID 572;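 active = viability at or below 10% of carrier control in both of two separate runs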;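 note: compound exposure lasted between 18 and 24 h rather than exactly 24 h; 100% = carrier-treated control wells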); details: SK-BR-3 viability, CellTiter-Glo luminescence, at 10 µM, stronger effect = lower value
[2] = HUVEC growth inhibition – cell-based, human, primary screen (AID 575;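 active = viability at or below 30% in both replicate assays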;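 note: 100% = median of untreated cell wells with 0.1% DMSO on each plate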); details: HUVEC proliferation, CellTiter-Glo luminescence, 72 h; at 10 µM; stronger effect = lower value
Summary of the method: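 Test system: primary human umbilical vein endothelial cells; medium: endothelial basal medium with 2% FBS plus growth supplements; dosing: 10 µM compound only; times: 72 h treatment at 37 °C; signal: CTG luminescence; read-out: % viability relative to median vehicle-well signal on each plate; control set: vehicle and MePR control wells; plate: 384-well, collagen-coated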

[3] = growth inhibitors of H69AR lung tumor, primary screen, human, duplicate replicates (AID 580;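 active = viability at or under a set limit in both replicates, limit being median viability minus 3 SD, cut at about 48% in these data, passing the limit was not always enough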;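 note: 100% = mean luminescence of untreated wells and 0% = no signal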); details: H69AR lung tumor cells viability, ATP luminescence, 72 h; at 10 µM; stronger effect = lower value
[4] = reversal of MRP1-mediated doxorubicin resistance, pilot screen, H69AR cells, doxorubicin co-treatment (AID 601;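 active = viability loss from added drug above about 55%, and viability with drug at most 40%, in both replicates, limit read from the data, passing the limit was not always enough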); details: CellTiter-Glo, 72 h, at 10 µM; for differential viability (reversal): stronger effect = higher value
[5] = 384-well plate pilot, post-Golgi transport modulator project, inhibition of yeast transport mutant growth (AID 636; in the data active = inhibition above about 31%); details: absorbance 615 nm, about 18 h, stronger effect = higher value
[6] = growth suppression of yeast trafficking mutant, preliminary HTS, modulators of trafficking downstream of Golgi apparatus project, 1536-format plate, OD 615 nm (AID 637); details: yeast transport mutant growth, absorbance 615 nm, 18 h; stronger effect = higher value
[7] = H69AR cells + 2 uM doxorubicin, measured here: viability with 2 uM doxorubicin, stronger effect = lower value
[8] = H69AR cells, compound alone cytotoxicity

SMILES | viability [1] | viability [2] | viability [3] | differential viability (reversal) ([4]; H69AR cells + 2 uM doxorubicin) | viability [4, 7] | viability [4, 8] | inhibition [5] | inhibition [6]
CN1CCc2c(sc3c2c(=O)n(-c2cccc(Cl)c2)c2nncn32)C1 | 102% (inactive) | 84.5% (inactive) | 95.8% (inactive) | -13.3% (inactive) | 109% | 95.8% | -2.6% (inactive) | -5.41% (inactive)
O=C(Nc1nc(-c2cccs2)cs1)c1cccc(S(=O)(=O)N2CCCCC2)c1 | 194% (inactive) | 67.2% (inactive) | 66.8% (inactive) | -5.37% (inactive) | 72.2% | 66.8% | 3.9% (inactive) | 1.64% (inactive)
NC(=O)C1CCN(C(=S)c2cccs2)CC1 | 77% (inactive) | 102% (inactive) | 96.1% (inactive) | 11.5% (inactive) | 84.7% | 96.1% | -8.49% (inactive) | 3.39% (inactive)
CC1(C)C2CCC1(C)C(OC(=O)CSc1nc(N)cc(=O)[nH]1)C2 (stereo not drawn) | 104% (inactive) | 94.2% (inactive) | 92.8% (inactive) | 6.73% (inactive) | 86.1% | 92.8% | -2.53% (inactive) | -6.91% (inactive)
O=C(Nc1sccc1C(=O)NCc1ccco1)c1cccnc1 | 90% (inactive) | 96.8% (inactive) | 79.6% (inactive) | -4.98% (inactive) | 84.5% | 79.6% | -0.55% (inactive) | 2.55% (inactive)
CC(=O)NCCCCCCNC(C)=O | 125% (inactive) | 100% (inactive) | 94.5% (inactive) | 5.61% (inactive) | 88.9% | 94.5% | 4.94% (inactive) | -1.17% (inactive)
CCN(C(=O)c1ccnc(C(C)(C)C)c1)c1ccccc1 | 88% (inactive) | 94.4% (inactive) | 79.2% (inactive) | -4.02% (inactive) | 83.3% | 79.2% | -6.85% (inactive) | 2% (inactive)
Cc1cc(C)nc(N(C#N)CC(=O)N2CCC(C(N)=O)CC2)n1 | 104% (inactive) | 85.9% (inactive) | 98.6% (inactive) | 4.1% (inactive) | 94.5% | 98.6% | -7.95% (inactive) | 1.45% (inactive)
S=c1[nH]nc(Cc2ccccc2)n1Cc1ccco1 | 78% (inactive) | 108% (inactive) | 96.3% (inactive) | -2.76% (inactive) | 99.1% | 96.3% | -1.64% (inactive) | -6.94% (inactive)
CCCCOc1ccc(C(=O)Nc2ccc(N3CCN(C(C)=O)CC3)cc2)cc1 | 81% (inactive) | 88.8% (inactive) | 94.4% (inactive) | -11.3% (inactive) | 106% | 94.4% | -1.78% (inactive) | 0.91% (inactive)
Cc1cc(=O)[nH]c(SCc2nc3ncccn3c2Br)n1 | 108% (inactive) | 78.4% (inactive) | 88.9% (inactive) | -2.9% (inactive) | 91.8% | 88.9% | -4.81% (inactive) | -3.44% (inactive)
COc1cc(C)c(Br)cc1S(=O)(=O)N1CCOCC1 | 84% (inactive) | 99.6% (inactive) | 100% (inactive) | 14.5% (inactive) | 86% | 100% | -5.48% (inactive) | -0.18% (inactive)
COc1cccc(NS(=O)(=O)c2ccc3[nH]cc(C(=O)NC4CC4)c(=O)c3c2)c1 | 101% (inactive) | 70.3% (inactive) | 70.1% (inactive) | -15.6% (inactive) | 85.7% | 70.1% | -1.04% (inactive) | 2.13% (inactive)
CCOc1ccc(CCNc2nc3c(c(=O)n(C)c(=O)n3C)n2CC)cc1OCC | 108% (inactive) | 101% (inactive) | 88.9% (inactive) | 1.88% (inactive) | 87% | 88.9% | -1.73% (inactive) | 3.27% (inactive)
COC(=O)Cc1c(C)nc2nc[nH]n2c1=O | 88% (inactive) | 93% (inactive) | 105% (inactive) | 9.79% (inactive) | 95.3% | 105% | -4.73% (inactive) | -2.91% (inactive)
CCOC(=O)c1c(NC(=O)OC)sc2c1CCC2 | 129% (inactive) | 89.7% (inactive) | 87.1% (inactive) | -0.775% (inactive) | 87.9% | 87.1% | 0.65% (inactive) | -4.75% (inactive)
CCN1CCc2c(C#N)c(N3CCCCC3)nc(NCc3ccccc3)c2C1 | 103% (inactive) | 2.17% (active) | 16.3% (active) | -10.1% (inactive) | 26.4% | 16.3% | -4.4% (inactive) | 16.6% (inactive)
COc1ccc(C(C)NC(=O)c2ccoc2C)cc1OC (stereo not drawn) | 83% (inactive) | 91.3% (inactive) | 89.8% (inactive) | -4.93% (inactive) | 94.7% | 89.8% | -6.16% (inactive) | 1.82% (inactive)

SMILES | viability [1] | viability [2] | viability [3] | differential viability (reversal) ([4]; H69AR cells + 2 uM doxorubicin) | viability [4, 7] | viability [4, 8] | inhibition [5] | inhibition [6]
CCN(CC)CCNC(=O)c1ccc(N2CCCCC2)c(NS(=O)(=O)c2ccc(C)cc2)c1 | 81% (inactive) | 18.5% (active) | 76.6% (inactive) | 2.53% (inactive) | 74.1% | 76.6% | -6.13% (inactive) | 7.21% (inactive)
CCOC(=O)/C=C1\SCC(=O)N1Cc1nnc(-c2ccccc2Br)o1 | 107% (inactive) | 97.5% (inactive) | 91.3% (inactive) | 3.01% (inactive) | 88.2% | 91.3% | -7.81% (inactive) | 1.82% (inactive)
CC(C)c1nc(NCC2CCCO2)c(C#N)c2c1COC(C)(C)C2 (stereo not drawn) | 95% (inactive) | 74.9% (inactive) | 89.1% (inactive) | 4.7% (inactive) | 84.4% | 89.1% | -9.86% (inactive) | 13.9% (inactive)
CCCCN1C[C@H](O)[C@@H](O)[C@H](O)[C@H]1CO | 123% (inactive) | 88.9% (inactive) | 96.5% (inactive) | -3.9% (inactive) | 100% | 96.5% | 1.82% (inactive) | 27% (inactive)
NS(=O)(=O)c1ccc(NC(=O)CSc2nnc(Cc3cccs3)n2-c2ccccc2)cc1 | 57% (inactive) | 93.6% (inactive) | 93.3% (inactive) | 4.08% (inactive) | 89.2% | 93.3% | -7.53% (inactive) | 2.18% (inactive)
Cc1nc2cc(NC(=O)N3c4ccccc4CC3C)ccc2o1 (stereo not drawn) | 91% (inactive) | 96.2% (inactive) | 86.3% (inactive) | 8.09% (inactive) | 78.2% | 86.3% | -5.6% (inactive) | -13.4% (inactive)
O=C(CN1CCC(n2nnc3ccccc32)CC1)Nc1ccc2c(c1)CCC2 | 64% (inactive) | 92% (inactive) | 89.3% (inactive) | 1.24% (inactive) | 88.1% | 89.3% | -8.63% (inactive) | 2% (inactive)
CN(C)C(=O)CN(C)S(=O)(=O)c1ccc(Cl)cc1 | 139% (inactive) | 98.9% (inactive) | 97.9% (inactive) | -6.11% (inactive) | 104% | 97.9% | -6.3% (inactive) | 1.82% (inactive)
O=C(C1CCN(S(=O)(=O)c2cnc[nH]2)CC1)N1CCN(c2ncccn2)CC1 | 112% (inactive) | 111% (inactive) | 102% (inactive) | 19.5% (inactive) | 82.8% | 102% | -5.33% (inactive) | 0% (inactive)
Cc1nc(SCC(=O)Nc2cc(C)on2)c2c3c(sc2n1)CCCC3 | 66.5% (inactive) | 78.5% (inactive) | 30.4% (active) | 6.21% (inactive) | 24.2% | 30.4% | -2.97% (inactive) | -1.11% (inactive)
O=C(O)c1cccc(NC(=O)C23CC4CC(C2)CC(n2cnc(Cl)n2)(C4)C3)c1 | 122% (inactive) | 105% (inactive) | 96.9% (inactive) | 5.78% (inactive) | 91.1% | 96.9% | -1.95% (inactive) | 0.98% (inactive)
CC(=O)OC(C)C[N+](C)(C)C (stereo not drawn) | 103% (inactive) | 86.7% (inactive) | 104% (inactive) | 14.9% (inactive) | 89.3% | 104% | -5.97% (inactive) | 3.5% (inactive)
CCC(C)n1ncn(-c2ccc(N3CCN(c4ccc(OCC5COC(Cn6cncn6)(c6ccc(Cl)cc6Cl)O5)cc4)CC3)cc2)c1=O (stereo not drawn) | 84% (inactive) | 7.76% (active) | 69.8% (inactive) | -1.92% (inactive) | 71.8% | 69.8% | 100% (active) | 96.7% (active)
c1ccc2c(c1)CCCC2C1=NCCN1 (stereo not drawn) | 100% (inactive) | 84.6% (inactive) | 95.3% (inactive) | 6.75% (inactive) | 88.6% | 95.3% | -2.6% (inactive) | 1% (inactive)
COc1ccc(OC)c(S(=O)(=O)Nc2ccc(O)c3ccccc23)c1 | 6% (active) | 3.38% (active) | 1.73% (active) | -0.325% (inactive) | 2.06% | 1.73% | -2.5% (inactive) | -5.33% (inactive)
COC(=O)c1cccc(Nc2cc(C)nc(-c3ccccc3O)n2)c1 | 69% (inactive) | 62.3% (inactive) | 64.4% (inactive) | -6.26% (inactive) | 70.7% | 64.4% | 0% (inactive) | 2.18% (inactive)
CCOCCCN(Cc1cc2cc(C)cc(C)c2[nH]c1=O)C(=O)N(CC)CC | 58% (inactive) | 116% (inactive) | 82% (inactive) | -2.52% (inactive) | 84.5% | 82% | 0.93% (inactive) | 10% (inactive)
CN(C)CCN(Cc1ccccc1)c1ccccn1 | 100% (inactive) | 89.1% (inactive) | 101% (inactive) | 8.55% (inactive) | 92.7% | 101% | 3.38% (inactive) | -0.67% (inactive)
